What was measured:
[1] = Cytotoxicity against human Raji cells assessed as cell viability at 10^-6 M; assay type: cell-based; settings: read-out: Activity
[2] = Cytotoxicity against human Raji cells assessed as cell viability at 10^-7 M; assay type: cell-based; settings: read-out: Activity
Human gammaherpesvirus 4 [3] = assay: Induction of EBV-early antigen expressed in human Raji cells at 10^-6 M after 48 hrs by immunofluorescence assay relative to control; assay type: organism-based; settings: human gammaherpesvirus 4, raji, 1 µM
How it was run: (§1)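 Raji B-lymphoblastoid cells (5 × 10^5/mL) in RPMI 1640 with 10% FBS, with 4 mM sodium n-butyrate as synergist and test compound at 10^-7 or 10^-6 M (final DMSO 0.4%). Incubated 48 h at 37 °C under 5% CO2. Smears were stained by indirect immunofluorescence using NPC patient serum and FITC anti-human IgG. At least 500 cells counted; % EA-positive recorded; n = 3, SEM.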

Human gammaherpesvirus 4 [4] = assay: Induction of EBV-early antigen expressed in human Raji cells at 10^-7 M after 48 hrs by immunofluorescence assay relative to control; assay type: organism-based; settings: human gammaherpesvirus 4, raji, 0.1 µM; how it was run: as §1
PC-3 = assay: Growth inhibition of human PC3 cells after 48 hrs by sulforhodamine B assay; assay type: functional; settings: PC-3, 48 h
How it was run: (§2)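 Yamori 39-line human cancer panel, NCI method with modifications. Cells plated in RPMI 1640 plus 5% FBS, attached overnight, then exposed 48 h to compound at 10^-8, 10^-7, 10^-6, 10^-5 and 10^-4 M. Sulforhodamine B staining read at 525 nm; % growth = 100[(T−T0)/(C−T0)] from duplicate-point averages, with T0 the time-zero absorbance. GI50 is the concentration giving 50.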

DU-145 = assay: Growth inhibition of human DU145 cells after 48 hrs by sulforhodamine B assay; assay type: functional; settings: DU-145, 48 h; how it was run: as §2
MKN-74 = assay: Growth inhibition of human MKN74 cells after 48 hrs by sulforhodamine B assay; assay type: functional; settings: MKN-74, 48 h; how it was run: as §2
MKN-28 = assay: Growth inhibition of human MKN28 cells after 48 hrs by sulforhodamine B assay; assay type: functional; settings: MKN-28, 48 h; how it was run: as §2
MKN-45 = assay: Growth inhibition of human MKN45 cells after 48 hrs by sulforhodamine B assay; assay type: functional; settings: MKN-45, 48 h; how it was run: as §2
MKN-7 = assay: Growth inhibition of human MKN7 cells after 48 hrs by sulforhodamine B assay; assay type: functional; settings: MKN-7, 48 h; how it was run: as §2
St-4 = assay: Growth inhibition of human St-4 cells after 48 hrs by sulforhodamine B assay; assay type: functional; settings: St-4, 48 h; how it was run: as §2
[5] = Growth inhibition of human MKN1 cells after 48 hrs by sulforhodamine B assay; assay type: functional; settings: MKN-1, 48 h; how it was run: as §2
[6] = Growth inhibition of human RXF631L cells after 48 hrs by sulforhodamine B assay; assay type: functional; settings: RXF 631, 48 h; how it was run: as §2
ACHN = assay: Growth inhibition of human ACHN cells after 48 hrs by sulforhodamine B assay; assay type: functional; how it was run: as §2
OVCAR-8 = assay: Growth inhibition of human OVCAR8 cells after 48 hrs by sulforhodamine B assay; assay type: functional; settings: OVCAR-8, 48 h; how it was run: as §2
SK-OV-3 = assay: Growth inhibition of human SKOV3 cells after 48 hrs by sulforhodamine B assay; assay type: functional; settings: SK-OV-3, 48 h; how it was run: as §2
OVCAR-5 = assay: Growth inhibition of human OVCAR5 cells after 48 hrs by sulforhodamine B assay; assay type: functional; settings: OVCAR-5, 48 h; how it was run: as §2
OVCAR-3 = assay: Growth inhibition of human OVCAR3 cells after 48 hrs by sulforhodamine B assay; assay type: functional; settings: OVCAR-3, 48 h; how it was run: as §2
OVCAR-4 = assay: Growth inhibition of human OVCAR4 cells after 48 hrs by sulforhodamine B assay; assay type: functional; settings: OVCAR-4, 48 h; how it was run: as §2
DMS-114 = assay: Growth inhibition of human DMS114 cells after 48 hrs by sulforhodamine B assay; assay type: functional; settings: DMS-114, 48 h; how it was run: as §2
LOX IMVI = assay: Growth inhibition of human LOXIMVI cells after 48 hrs by sulforhodamine B assay; assay type: functional; how it was run: as §2
A549 = assay: Growth inhibition of human A549 cells after 48 hrs by sulforhodamine B assay; assay type: functional; settings: A549, 48 h; how it was run: as §2
DMS-273 = assay: Growth inhibition of human DMS273 cells after 48 hrs by sulforhodamine B assay; assay type: functional; settings: DMS-273, 48 h; how it was run: as §2
NCI-H460 = assay: Growth inhibition of human NCI-H460 cells after 48 hrs by sulforhodamine B assay; assay type: functional; settings: NCI-H460, 48 h; how it was run: as §2
NCI-H226 = assay: Growth inhibition of human NCI-H226 cells after 48 hrs by sulforhodamine B assay; assay type: functional; settings: NCI-H226, 48 h; how it was run: as §2
NCI-H522 = assay: Growth inhibition of human NCI-H522 cells after 48 hrs by sulforhodamine B assay; assay type: functional; settings: NCI-H522, 48 h; how it was run: as §2
HCT-116 = assay: Growth inhibition of human HCT116 cells after 48 hrs by sulforhodamine B assay; assay type: functional; settings: HCT-116, 48 h; how it was run: as §2
NCI-H23 = assay: Growth inhibition of human NCI-H23 cells after 48 hrs by sulforhodamine B assay; assay type: functional; settings: NCI-H23, 48 h; how it was run: as §2
HCT-15 = assay: Growth inhibition of human HCT15 cells after 48 hrs by sulforhodamine B assay; assay type: functional; settings: HCT-15, 48 h; how it was run: as §2
KM12 = assay: Growth inhibition of human KM12 cells after 48 hrs by sulforhodamine B assay; assay type: functional; settings: KM12, 48 h; how it was run: as §2
HT-29 = assay: Growth inhibition of human HT-29 cells after 48 hrs by sulforhodamine B assay; assay type: functional; settings: HT-29, 48 h; how it was run: as §2
SNB-78 = assay: Growth inhibition of human SNB78 cells after 48 hrs by sulforhodamine B assay; assay type: functional; settings: SNB-78, 48 h; how it was run: as §2
[7] = Growth inhibition of human HCC2998 cells after 48 hrs by sulforhodamine B assay; assay type: functional; settings: HCC 2998, 48 h; how it was run: as §2
SF-539 = assay: Growth inhibition of human SF539 cells after 48 hrs by sulforhodamine B assay; assay type: functional; settings: SF-539, 48 h; how it was run: as §2
SNB-75 = assay: Growth inhibition of human SNB75 cells after 48 hrs by sulforhodamine B assay; assay type: functional; settings: SNB-75, 48 h; how it was run: as §2
SF-295 = assay: Growth inhibition of human SF295 cells after 48 hrs by sulforhodamine B assay; assay type: functional; settings: SF-295, 48 h; how it was run: as §2
U-251 = assay: Growth inhibition of human U251 cells after 48 hrs by sulforhodamine B assay; assay type: functional; settings: U-251, 48 h; how it was run: as §2
SF-268 = assay: Growth inhibition of human SF268 cells after 48 hrs by sulforhodamine B assay; assay type: functional; settings: SF-268, 48 h; how it was run: as §2
MCF7 = assay: Growth inhibition of human MCF7 cells after 48 hrs by sulforhodamine B assay; assay type: functional; settings: MCF7, 48 h; how it was run: as §2
MDA-MB-231 = assay: Growth inhibition of human MDA-MB-231 cells after 48 hrs by sulforhodamine B assay; assay type: functional; settings: MDA-MB-231, 48 h; how it was run: as §2
[8] = Growth inhibition of human BSY1 cells after 48 hrs by sulforhodamine B assay; assay type: functional; settings: BSY-1, 48 h; how it was run: as §2
[9] = Growth inhibition of human HBC5 cells after 48 hrs by sulforhodamine B assay; assay type: functional; settings: HBC5, 48 h; how it was run: as §2
[10] = Growth inhibition of human HBC4 cells after 48 hrs by sulforhodamine B assay; assay type: functional; settings: HBC4, 48 h; how it was run: as §2
[11] = Octanol-water partition coefficient, log P of the compound by HPLC analysis; assay type: physicochemical
How it was run: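 log P was estimated from HPLC retention, with column dead time measured using unretained formamide.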

[12] = biological target: T1, Protein kinase C delta type (Homo sapiens, UniProt Q05655); assay: Inhibition of [3H]PDBu binding to PKCdelta-C1A domain peptide (unknown origin)
T1 sequence (Q05655 whole entry, the tested form may be a part): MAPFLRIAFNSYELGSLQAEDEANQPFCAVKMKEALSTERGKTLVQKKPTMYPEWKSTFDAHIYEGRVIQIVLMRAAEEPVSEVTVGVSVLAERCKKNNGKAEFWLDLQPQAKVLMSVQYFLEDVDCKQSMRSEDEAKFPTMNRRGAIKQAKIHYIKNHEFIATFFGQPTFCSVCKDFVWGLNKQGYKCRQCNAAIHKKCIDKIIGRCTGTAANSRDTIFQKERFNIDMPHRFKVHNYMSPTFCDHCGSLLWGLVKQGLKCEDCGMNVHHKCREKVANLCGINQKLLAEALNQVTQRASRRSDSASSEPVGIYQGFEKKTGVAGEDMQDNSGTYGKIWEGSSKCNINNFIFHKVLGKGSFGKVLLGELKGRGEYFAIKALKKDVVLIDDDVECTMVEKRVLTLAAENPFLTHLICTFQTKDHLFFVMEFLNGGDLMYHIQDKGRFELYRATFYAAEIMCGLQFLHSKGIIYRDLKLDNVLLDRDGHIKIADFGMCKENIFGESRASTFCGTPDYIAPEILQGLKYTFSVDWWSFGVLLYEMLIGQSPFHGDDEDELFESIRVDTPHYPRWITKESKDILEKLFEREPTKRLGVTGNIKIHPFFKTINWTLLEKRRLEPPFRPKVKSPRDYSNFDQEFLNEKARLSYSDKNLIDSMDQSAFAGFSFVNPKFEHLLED
How it was run: (§3)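 Competitive [3H]PDBu binding used 14 or 40 nM PKCδ C1 peptide and 20 nM [3H]PDBu (19.6 Ci/mmol), in 50 mM Tris-maleate (pH 7.4 at 4 °C) with 50 µg/mL phosphatidylserine, 3 mg/mL bovine γ-globulin and varied inhibitor concentrations. IC50 was taken as 50% inhibition of specific binding. Ki was derived by the Sharkey–Blumberg method.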

[13] = biological target: T1, Protein kinase C delta type; assay: Inhibition of [3H]PDBu binding to PKCdelta-C1B domain peptide (unknown origin); how it was run: as §3

CC(=O)Nc1ccc(CCCC[C@@H]2C[C@@H]3C[C@@]4(O[C@H](CCC4(C)C)CC(=O)O[C@@H](CO)CC(=O)O3)O2)cc1O
viability at 1 µM [1]: 60%
viability at 0.1 µM [2]: 60%
Activity (Human gammaherpesvirus 4 [3]): 2.4%
Activity (Human gammaherpesvirus 4 [4]): 2.4%
GI50 (PC-3): 20.9 µM
GI50 (DU-145): 29.5 µM
GI50 (MKN-74): 33.1 µM
GI50 (MKN-28): 2.57 µM
GI50 (MKN-45): 28.8 µM
GI50 (MKN-7): 30.2 µM
GI50 (St-4): 2.14 µM
GI50 [5]: 34.7 µM
GI50 [6]: 28.8 µM
GI50 (ACHN): 26.3 µM
GI50 (OVCAR-8): 44.7 µM
GI50 (SK-OV-3): 34.7 µM
GI50 (OVCAR-5): 20.4 µM
GI50 (OVCAR-3): 23.4 µM
GI50 (OVCAR-4): 37.2 µM
GI50 (DMS-114): 20.9 µM
GI50 (LOX IMVI): 12.9 µM
GI50 (A549): 15.1 µM
GI50 (DMS-273): 0.933 µM
GI50 (NCI-H460): 20.4 µM
GI50 (NCI-H226): 26.9 µM
GI50 (NCI-H522): 25.7 µM
GI50 (HCT-116): 31.6 µM
GI50 (NCI-H23): 33.9 µM
GI50 (HCT-15): 33.9 µM
GI50 (KM12): 31.6 µM
GI50 (HT-29): 19.5 µM
GI50 (SNB-78): 51.3 µM
GI50 [7]: 13.8 µM
GI50 (SF-539): 30.2 µM
GI50 (SNB-75): 41.7 µM
GI50 (SF-295): 13.2 µM
GI50 (U-251): 26.9 µM
GI50 (SF-268): 43.7 µM
GI50 (MCF7): 40.7 µM
GI50 (MDA-MB-231): 16.6 µM
GI50 [8]: 26.3 µM
GI50 [9]: 46.8 µM
GI50 [10]: 2.45 µM
logP [11]: 2.7
Ki [12]: 0.29 µM
Ki [13]: 0.036 µM

CC(=O)Nc1ccc(O)cc1CCCC[C@@H]1C[C@@H]2C[C@@]3(O[C@H](CCC3(C)C)CC(=O)O[C@@H](CO)CC(=O)O2)O1
viability at 1 µM [1]: 60%
viability at 0.1 µM [2]: 60%
Activity (Human gammaherpesvirus 4 [3]): 2.1%
Activity (Human gammaherpesvirus 4 [4]): 2%
GI50 (PC-3): > 100 µM
GI50 (DU-145): > 100 µM
GI50 (MKN-74): 70.8 µM
GI50 (MKN-28): 87.1 µM
GI50 (MKN-45): > 100 µM
GI50 (MKN-7): > 100 µM
GI50 (St-4): > 100 µM
GI50 [5]: > 100 µM
GI50 [6]: > 100 µM
GI50 (ACHN): > 100 µM
GI50 (OVCAR-8): > 100 µM
GI50 (SK-OV-3): > 100 µM
GI50 (OVCAR-5): > 100 µM
GI50 (OVCAR-3): > 100 µM
GI50 (OVCAR-4): > 100 µM
GI50 (DMS-114): 55 µM
GI50 (LOX IMVI): 74.1 µM
GI50 (A549): > 100 µM
GI50 (DMS-273): 43.7 µM
GI50 (NCI-H460): > 100 µM
GI50 (NCI-H226): 53.7 µM
GI50 (NCI-H522): > 100 µM
GI50 (HCT-116): > 100 µM
GI50 (NCI-H23): > 100 µM
GI50 (HCT-15): > 100 µM
GI50 (KM12): > 100 µM
GI50 (HT-29): > 100 µM
GI50 (SNB-78): > 100 µM
GI50 [7]: 72.4 µM
GI50 (SF-539): > 100 µM
GI50 (SNB-75): > 100 µM
GI50 (SF-295): 60.3 µM
GI50 (U-251): > 100 µM
GI50 (SF-268): > 100 µM
GI50 (MCF7): > 100 µM
GI50 (MDA-MB-231): > 100 µM
GI50 [8]: > 100 µM
GI50 [9]: > 100 µM
GI50 [10]: > 100 µM
logP [11]: 2.3
Ki [12]: 8.7 µM
Ki [13]: 0.69 µM

Source: ChEMBL document CHEMBL2380295, “Structure-activity studies on the side chain of a simplified analog of aplysiatoxin (aplog-1) with anti-proliferative activity” (Bioorg Med Chem, 2013)
